# What was measured:
# Type in all cases: functional, Salmonella enterica subsp. enterica serovar Typhimurium
# Salmonella typhimurium [1] = test: Antimicrobial activity against Salmonella enterica serovar Typhimurium CHS38 gyrA+ with GyrA D87G mutation
# Procedure, shortened: (§1)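 MICs measured by broth microdilution on the Sensititre automated system and interpreted by CLSI broth microdilution standards. Ciprofloxacin was also tested by agar dilution, widening the range to 0.0075–128 μg/ml. Quality control strains were E. coli ATCC 25922 and 35218, E. faecalis ATCC 29212, S. aureus ATCC 29213 and P. aeruginosa ATCC 27853.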
# Salmonella typhimurium [2] = test: Antimicrobial activity against Salmonella enterica serovar Typhimurium S21-1 GyrA S83F mutant; procedure, shortened: as §1
# Salmonella typhimurium [3] = test: Antimicrobial activity against Salmonella enterica serovar Typhimurium CHS18 tolC::Kan with GyrA S38F mutation; procedure, shortened: as §1
# Salmonella typhimurium [4] = test: Antimicrobial activity against Salmonella enterica serovar Typhimurium S21-3 gyrA+ with ParC S80I mutation; procedure, shortened: as §1
# Salmonella typhimurium [5] = test: Antimicrobial activity against Salmonella enterica serovar Typhimurium S21 gyrA+; procedure, shortened: as §1
# Salmonella typhimurium [6] = test: Antimicrobial activity against Salmonella enterica serovar Typhimurium CHS14 acrAB::Kan with GyrA D87G mutation; procedure, shortened: as §1
# Salmonella typhimurium [7] = test: Antimicrobial activity against Salmonella enterica serovar Typhimurium S21; procedure, shortened: as §1
# Salmonella typhimurium [8] = test: Antimicrobial activity against Salmonella enterica serovar Typhimurium CS3 acrAB::Kan with GyrA S83F, D87N, ParC S80I mutation; procedure, shortened: as §1
# Salmonella typhimurium [9] = test: Antimicrobial activity against Salmonella enterica serovar Typhimurium CS3 gyrA+ with GyrA S83F, D87N, ParC S80I mutation; procedure, shortened: as §1
# Salmonella typhimurium [10] = test: Antimicrobial activity against Salmonella enterica serovar Typhimurium S21-2 with GyrA S83F, ParC S80I mutation; procedure, shortened: as §1
# Salmonella typhimurium [11] = test: Antimicrobial activity against Salmonella enterica serovar Typhimurium CS3 with GyrA S83F, D87N, ParC S80I mutation; procedure, shortened: as §1
# Salmonella typhimurium [12] = test: Antimicrobial activity against Salmonella enterica serovar Typhimurium CHS38 with GyrA D87G mutation; procedure, shortened: as §1
# Salmonella typhimurium [13] = test: Antimicrobial activity against Salmonella enterica serovar Typhimurium CS9 with GyrA S83F, D87N, ParC S80I mutation; procedure, shortened: as §1
# Salmonella typhimurium [14] = test: Antimicrobial activity against Salmonella enterica serovar Typhimurium S21-2 acrAB::Kan with GyrA S83F, ParC S80I mutation; procedure, shortened: as §1
# Salmonella typhimurium [15] = test: Antimicrobial activity against Salmonella enterica serovar Typhimurium S21-4 tolC::Kan with GyrA S83F, ParC S80I mutation; procedure, shortened: as §1
# Salmonella typhimurium [16] = test: Antimicrobial activity against Salmonella enterica serovar Typhimurium GyrA S21-1 acrAB::Kan with GyrA S83F mutation; procedure, shortened: as §1
# Salmonella typhimurium [17] = test: Antimicrobial activity against Salmonella enterica serovar Typhimurium CHS18 acrAB::Kan with GyrA S38F mutation; procedure, shortened: as §1
# Salmonella typhimurium [18] = test: Antimicrobial activity against Salmonella enterica serovar Typhimurium S21-2 gyrA+ with ParC S80I mutation; procedure, shortened: as §1
# Salmonella typhimurium [19] = test: Antimicrobial activity against Salmonella enterica serovar Typhimurium CHS14 tolC::Kan with GyrA D87G mutant; procedure, shortened: as §1
# Salmonella typhimurium [20] = test: Antimicrobial activity against Salmonella enterica serovar Typhimurium S21-3 tolC::Kan with GyrA S83F, ParC S80I mutation; procedure, shortened: as §1
# Salmonella typhimurium [21] = test: Antimicrobial activity against Salmonella enterica serovar Typhimurium CHS38 tolC::Kan with GyrA D87G mutation; procedure, shortened: as §1
# Salmonella typhimurium [22] = test: Antimicrobial activity against Salmonella enterica serovar Typhimurium CS1 acrAB::Kan with GyrA S83F, D87N, ParC S80I mutation; procedure, shortened: as §1
# Salmonella typhimurium [23] = test: Antimicrobial activity against Salmonella enterica serovar Typhimurium CS9 gyrA+ with GyrA S83F, D87N, ParC S80I mutation; procedure, shortened: as §1
# Salmonella typhimurium [24] = test: Antimicrobial activity against Salmonella enterica serovar Typhimurium CS1 with GyrA S83F, D87N, ParC S80I mutation; procedure, shortened: as §1
# Salmonella typhimurium [25] = test: Antimicrobial activity against Salmonella enterica serovar Typhimurium S21-4 with GyrA S83F, ParC S80I mutation; procedure, shortened: as §1
# Salmonella typhimurium [26] = test: Antimicrobial activity against Salmonella enterica serovar Typhimurium S21-4 gyrA+ with ParC S80I mutation; procedure, shortened: as §1
# Salmonella typhimurium [27] = test: Antimicrobial activity against Salmonella enterica serovar Typhimurium S21-1 tolC::Kan with GyrA S83F mutation; procedure, shortened: as §1
# Salmonella typhimurium [28] = test: Antimicrobial activity against Salmonella enterica serovar Typhimurium CHS18 with GyrA S38F mutation; procedure, shortened: as §1
# Salmonella typhimurium [29] = test: Antimicrobial activity against Salmonella enterica serovar Typhimurium S21-1 gyrA+; procedure, shortened: as §1
# Salmonella typhimurium [30] = test: Antimicrobial activity against Salmonella enterica serovar Typhimurium S21 tolC::Kan
# Procedure, shortened: (§2)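 MICs by automated broth microdilution panels, interpreted to CLSI broth microdilution standards. Ciprofloxacin additionally tested by agar dilution across 0.0075 to 128 μg/ml. Quality control strains: E. coli ATCC 25922 and 35218, Enterococcus faecalis ATCC 29212, S. aureus ATCC 29213, P. aeruginosa ATCC 27853. Test strains are kanamycin-marked deletion mutants of ground-beef isolate S21.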
# Salmonella typhimurium [31] = test: Antimicrobial activity against Salmonella enterica serovar Typhimurium CS1 tolC::Kan with GyrA S83F, D87N, ParC S80I mutation; procedure, shortened: as §1
# Salmonella typhimurium [32] = test: Antimicrobial activity against Salmonella enterica serovar Typhimurium CHS18 gyrA+ with GyrA S38F mutation; procedure, shortened: as §1
# Salmonella typhimurium [33] = test: Antimicrobial activity against Salmonella enterica serovar Typhimurium CS1 gyrA+ with GyrA S83F, D87N, ParC S80I mutation; procedure, shortened: as §1
# Salmonella typhimurium [34] = test: Antimicrobial activity against Salmonella enterica serovar Typhimurium CHS14 with GyrA D87G mutation; procedure, shortened: as §1
# Salmonella typhimurium [35] = test: Antimicrobial activity against Salmonella enterica serovar Typhimurium S21-4 acrAB::Kan with GyrA S83F, ParC S80I mutation; procedure, shortened: as §1
# Salmonella typhimurium [36] = test: Antimicrobial activity against Salmonella enterica serovar Typhimurium S21-3 with GyrA S83F, ParC S80I mutation; procedure, shortened: as §1
# Salmonella typhimurium [37] = test: Antimicrobial activity against Salmonella enterica serovar Typhimurium S21-3 acrAB::Kan with GyrA S83F, ParC S80I mutation; procedure, shortened: as §1
# Salmonella typhimurium [38] = test: Antimicrobial activity against Salmonella enterica serovar Typhimurium S21-2 tolC::Kan with GyrA S83F, ParC S80I mutation; procedure, shortened: as §1
# Salmonella typhimurium [39] = test: Antimicrobial activity against Salmonella enterica serovar Typhimurium CS9 acrAB::Kan with GyrA S83F, D87N, ParC S80I mutation; procedure, shortened: as §1
# Salmonella typhimurium [40] = test: Antimicrobial activity against Salmonella enterica serovar Typhimurium S21 acrAB::Kan; procedure, shortened: as §2
# Salmonella typhimurium [41] = test: Antimicrobial activity against Salmonella enterica serovar Typhimurium CHS38 acrAB::Kan with GyrA D87G mutation; procedure, shortened: as §1
# Salmonella typhimurium [42] = test: Antimicrobial activity against Salmonella enterica serovar Typhimurium CS9 tolC::Kan with GyrA S83F, D87N, ParC S80I mutation; procedure, shortened: as §1
# Salmonella typhimurium [43] = test: Antimicrobial activity against Salmonella enterica serovar Typhimurium CS3 tolC::Kan with GyrA S83F, D87N, parC S80I mutation; procedure, shortened: as §1
# Salmonella typhimurium [44] = test: Antimicrobial activity against Salmonella enterica serovar Typhimurium CHS14 gyrA+ with GyrA D87G mutation; procedure, shortened: as §1
smiles,measurement,setting,value
CN1CCN(c2cc3c(cc2F)c(=O)c(C(=O)O)cn3-c2ccc(F)cc2)CC1 [DIFLOXACIN],MIC,Salmonella typhimurium [1],< 0.015 µg/mL
same,MIC,Salmonella typhimurium [2],4 µg/mL
same,MIC,Salmonella typhimurium [3],0.06 µg/mL
same,MIC,Salmonella typhimurium [4],4 µg/mL
same,MIC,Salmonella typhimurium [5],0.25 µg/mL
same,MIC,Salmonella typhimurium [6],0.03 µg/mL
same,MIC,Salmonella typhimurium [7],0.25 µg/mL
same,MIC,Salmonella typhimurium [8],16 µg/mL
same,MIC,Salmonella typhimurium [9],0.5 µg/mL
same,MIC,Salmonella typhimurium [10],> 16 µg/mL
same,MIC,Salmonella typhimurium [11],> 16 µg/mL
same,MIC,Salmonella typhimurium [12],1 µg/mL
same,MIC,Salmonella typhimurium [13],> 16 µg/mL
same,MIC,Salmonella typhimurium [14],0.25 µg/mL
same,MIC,Salmonella typhimurium [15],1 µg/mL
same,MIC,Salmonella typhimurium [16],0.25 µg/mL
same,MIC,Salmonella typhimurium [17],1 µg/mL
same,MIC,Salmonella typhimurium [18],2 µg/mL
same,MIC,Salmonella typhimurium [19],0.03 µg/mL
same,MIC,Salmonella typhimurium [20],0.5 µg/mL
same,MIC,Salmonella typhimurium [21],< 0.015 µg/mL
same,MIC,Salmonella typhimurium [22],16 µg/mL
same,MIC,Salmonella typhimurium [23],0.5 µg/mL
same,MIC,Salmonella typhimurium [24],> 16 µg/mL
same,MIC,Salmonella typhimurium [25],> 16 µg/mL
same,MIC,Salmonella typhimurium [26],4 µg/mL
same,MIC,Salmonella typhimurium [27],0.25 µg/mL
same,MIC,Salmonella typhimurium [28],2 µg/mL
same,MIC,Salmonella typhimurium [29],0.25 µg/mL
same,MIC,Salmonella typhimurium [30],< 0.015 µg/mL
same,MIC,Salmonella typhimurium [31],4 µg/mL
same,MIC,Salmonella typhimurium [32],0.25 µg/mL
same,MIC,Salmonella typhimurium [33],0.5 µg/mL
same,MIC,Salmonella typhimurium [34],1 µg/mL
same,MIC,Salmonella typhimurium [35],1 µg/mL
same,MIC,Salmonella typhimurium [36],> 16 µg/mL
same,MIC,Salmonella typhimurium [37],0.5 µg/mL
same,MIC,Salmonella typhimurium [38],0.25 µg/mL
same,MIC,Salmonella typhimurium [39],16 µg/mL
same,MIC,Salmonella typhimurium [40],< 0.015 µg/mL
same,MIC,Salmonella typhimurium [41],0.06 µg/mL
same,MIC,Salmonella typhimurium [42],4 µg/mL
same,MIC,Salmonella typhimurium [43],4 µg/mL
same,MIC,Salmonella typhimurium [44],0.5 µg/mL
